Measured values taken from ChEMBL document CHEMBL3397015, “Naturally occurring polyphenol, morin hydrate, inhibits enzymatic activity of N-methylpurine DNA glycosylase, a DNA repair enzyme with various roles in human disease” (Bioorg Med Chem, 2015).
Several values for one entry are separate records, joined by “and”; a condition that tells them apart may be missing. Identical values can stand only once. Counter-ions that a name gives are not always drawn. Activity calls are given as the source filed them. The rule behind the calls is not given here.

Key:
[1] = biological target: T1, DNA-3-methyladenine glycosylase (Homo sapiens, UniProt P29372); experiment: Inhibition of human purified MPG pre-incubated with compound for 10 mins followed by addition of 1,N6 ethenoadenine containing 32P-labeled duplex oligonucleotide substrates by gel-based excision activity assay
In short: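 Purified hMPG (2.3 nM) pre-incubated 10 min at room temperature with a range of compound concentrations. Then 7 nM εA ³²P-duplex substrate, 10 min at 37°C, in HEPES pH 7.9 buffer with 150 mM NaCl. Heat stop, APE1 cleavage of AP sites. Products resolved on 7 M urea/20% PAGE and bands quantified; IC50 from the concentration series.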

[2] = Binding affinity to ethenoadenine containing 5'-TCGAGGATCCTGAGCTCGAGTCGACGXTCGCGAATTCTGCGGATCCAAGC-3' duplex oligonucleotide DNA (unknown origin) at 15 uM by SPR assay
In short: (§1)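 Biotinylated 50-mer oligonucleotide, undamaged or εA-containing, immobilized on streptavidin-coated C1 chip (Biacore T100). Compound injected at 15 µM in 10 mM HEPES-KOH pH 7.6, 90 mM KCl, 0.05% surfactant P20 at 7°C; background-subtracted RU recorded over repeated 60 s injections.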

[3] = Binding affinity to 5'-TCGAGGATCCTGAGCTCGAGTCGACGXTCGCGAATTCTGCGGATCCAAGC-3' duplex oligonucleotide DNA (unknown origin) at 15 uM by SPR assay; in short: as §1
[4] = biological target: T1, DNA-3-methyladenine glycosylase; experiment: Inhibition of human purified MPG binding to immobilized ethenoadenine containing 5'-TCGAGGATCCTGAGCTCGAGTCGACGXTCGCGAATTCTGCGGATCCAAGC-3' duplex oligonucleotide at 5 to 40 uM by SPR assay
In short: (§2)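 εA-containing 50-mer biotinylated and immobilised on a streptavidin C1 chip. 30 nM hMPG pre-mixed with compound (0, 5, 10, 20, 40 µM) and injected twice for 60 s each. Buffer: 10 mM HEPES-KOH pH 7.6, 90 mM KCl, 0.05% P20, 7°C. Inhibition taken as percent decrease in background-subtracted RU versus DMSO.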

[5] = biological target: T1, DNA-3-methyladenine glycosylase; experiment: Inhibition of human purified MPG binding to immobilized ethenoadenine containing 5'-TCGAGGATCCTGAGCTCGAGTCGACGXTCGCGAATTCTGCGGATCCAAGC-3' duplex oligonucleotide at 40 uM by SPR assay; in short: as §2
[6] = biological target: DNA repair nuclease/redox regulator APEX1 (Homo sapiens) (UniProt P27695); experiment: Inhibition of APE1 (unknown origin) pre-incubated with compound for 10 mins followed by addition of […] at 20 to 40 uM by gel-based excision activity assay
[7] = biological target: N-glycosylase/DNA lyase (Homo sapiens) (UniProt O15527); experiment: Inhibition of OGG1 (unknown origin) pre-incubated with compound for 10 mins followed by addition of […] containing 32P-labeled duplex oligonucleotide substrates at 20 to 40 uM by gel-based excision activity assay
In short: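 Purified OGG1 pre-incubated with compound (0, 20, 40 µM) 10 min at room temperature. Products resolved on denaturing 20% polyacrylamide/7M urea gels; band intensities quantified.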

[8] = biological target: T1, DNA-3-methyladenine glycosylase; experiment: Inhibition of human purified MPG pre-incubated with compound for 10 mins followed by addition of 1,N6 ethenoadenine containing 32P-labeled duplex oligonucleotide substrates at 20 uM by gel-based excision activity assay
In short: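 Purified hMPG (2.3 nM) pre-incubated 10 min at room temperature with 20 µM compound. Then 7 nM εA ³²P-duplex added, 10 min at 37°C, in 25 mM HEPES pH 7.9, 150 mM NaCl, BSA, DTT, 10% glycerol. Stopped 65°C, AP sites cut with 15 nM APE1/5 mM MgCl₂. Denaturing 20% PAGE, band densitometry.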

[9] = biological target: T1, DNA-3-methyladenine glycosylase; experiment: Inhibition of MPG in human A549 cell extracts at 50 to 300 uM using 1,N6 ethenoadenine containing 32P-labeled duplex oligonucleotide substrates by gel-based excision activity assay
In short: (§3)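 Whole-cell extract (5 µg; A549 or HeLa, made with M-PER) pre-incubated with compound at 0, 50, 100, 200 and 300 µM for 10 min at room temperature. Then 3 nM εA ³²P-duplex substrate added; buffer and workup as for purified enzyme. Product bands on denaturing urea gel quantified as percent product formation, normalised to untreated samples.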

[10] = biological target: T1, DNA-3-methyladenine glycosylase; experiment: Inhibition of MPG in human HeLa cell extracts at 50 to 300 uM using 1,N6 ethenoadenine containing 32P-labeled duplex oligonucleotide substrates by gel-based excision activity assay; in short: as §3
[11] = biological target: T1, DNA-3-methyladenine glycosylase; experiment: Inhibition of MPG in human A549 cells assessed as reduction in DNA repair at 200 and 300 uM using ethenoadenine-containing M13mp18 plasmids by plasmid based in-cell repair assay
In short: (§4)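 Lesion plasmid built in vitro: M13mp18 with εA at the EcoRI site; cells in DMEM/10% FBS, compound at 0, 200 or 300 µM. Plasmid transfected into cells, then recovered after harvest. EcoRI digest tests the lesion site and SacI the internal control site. Repair scored by plaque formation.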

[12] = biological target: N-glycosylase/DNA lyase (Homo sapiens) (UniProt O15527); experiment: Inhibition of OGG1 in human A549 cells assessed as reduction in DNA repair at 200 and 300 uM using 8-oxodG-containing M13mp18 plasmids by plasmid based in-cell repair assay
In short: (§5)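 A549 or HeLa cells (DMEM, 10% FBS) treated with compound (0, 200, 300 µM) and transfected with in vitro–built 8-oxo-dG-containing M13mp18 plasmid (lesion at EcoRI site). Plasmids recovered, digested with EcoRI (lesion site) and SacI (internal control), and used for plaque formation to calculate repair.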

[13] = biological target: T1, DNA-3-methyladenine glycosylase; experiment: Inhibition of MPG in human HeLa cells assessed as reduction in DNA repair at 200 and 300 uM using ethenoadenine-containing M13mp18 plasmids by plasmid based in-cell repair assay; in short: as §4
[14] = biological target: N-glycosylase/DNA lyase (Homo sapiens) (UniProt O15527); experiment: Inhibition of OGG1 in human HeLa cells assessed as reduction in DNA repair at 200 and 300 uM using 8-oxodG-containing M13mp18 plasmids by plasmid based in-cell repair assay; in short: as §5
[15] = biological target: T1, DNA-3-methyladenine glycosylase; experiment: Inhibition of MPG in human HeLa cells assessed as reduction in DNA repair at 300 uM using ethenoadenine-containing M13mp18 plasmids by plasmid based in-cell repair assay; in short: as §4
[16] = biological target: T1, DNA-3-methyladenine glycosylase; experiment: Inhibition of MPG in human A549 cells assessed as reduction in DNA repair at 300 uM using ethenoadenine-containing M13mp18 plasmids by plasmid based in-cell repair assay; in short: as §4
[17] = tested on: A549; experiment: Toxicity against human A549 cells assessed as reduction in cell viability at 0.2 to 1.4 mM after 72 hrs by MTT assay; assay type: cell-based; settings: a549, 72 h, 1400 µM
In short: (§6)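 A549 or HeLa cells seeded at 2000 per well, treated next day for 72 h in triplicate with compound (0–2 mM). Then MTT 0.5 mg/mL for 4 h at 37°C, DMSO solubilization. Absorbance read at 570 nm minus 650 nm background; percent survival relative to untreated wells.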

[18] = tested on: HeLa; experiment: Toxicity against human HeLa cells assessed as reduction in cell viability at 0.2 to 1.4 mM after 72 hrs by MTT assay; assay type: cell-based; settings: 1400 µM; in short: as §6

Chain of N-glycosylase/DNA lyase (Homo sapiens) (O15527 whole entry): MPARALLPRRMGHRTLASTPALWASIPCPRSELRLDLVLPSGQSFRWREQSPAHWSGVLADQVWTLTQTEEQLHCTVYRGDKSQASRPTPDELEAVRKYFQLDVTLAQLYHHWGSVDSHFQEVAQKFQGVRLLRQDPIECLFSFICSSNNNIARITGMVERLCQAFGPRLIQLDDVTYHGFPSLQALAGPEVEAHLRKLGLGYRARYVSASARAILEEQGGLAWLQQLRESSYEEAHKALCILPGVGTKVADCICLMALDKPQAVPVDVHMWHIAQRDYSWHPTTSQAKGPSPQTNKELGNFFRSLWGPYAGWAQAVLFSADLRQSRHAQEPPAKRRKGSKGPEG
T1 sequence (P29372 whole entry): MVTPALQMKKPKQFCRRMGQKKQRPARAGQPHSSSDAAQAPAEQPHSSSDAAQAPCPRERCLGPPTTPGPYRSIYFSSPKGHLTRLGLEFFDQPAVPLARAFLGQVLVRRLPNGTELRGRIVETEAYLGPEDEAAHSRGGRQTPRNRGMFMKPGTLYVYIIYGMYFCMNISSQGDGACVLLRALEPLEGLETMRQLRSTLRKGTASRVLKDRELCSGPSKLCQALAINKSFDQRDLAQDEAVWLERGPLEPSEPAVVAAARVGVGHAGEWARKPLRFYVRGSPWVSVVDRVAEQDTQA
Chain of DNA repair nuclease/redox regulator APEX1 (Homo sapiens) (P27695 whole entry): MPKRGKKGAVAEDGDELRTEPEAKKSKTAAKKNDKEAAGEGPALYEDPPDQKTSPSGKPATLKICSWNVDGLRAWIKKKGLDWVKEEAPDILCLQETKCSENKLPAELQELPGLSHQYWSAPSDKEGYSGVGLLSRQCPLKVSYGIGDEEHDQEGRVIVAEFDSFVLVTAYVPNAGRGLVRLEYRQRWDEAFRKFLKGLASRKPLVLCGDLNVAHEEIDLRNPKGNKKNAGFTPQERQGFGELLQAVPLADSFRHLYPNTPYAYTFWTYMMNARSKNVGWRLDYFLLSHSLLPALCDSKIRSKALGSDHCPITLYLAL

What does the source list for `O.O=c1c(O)c(-c2ccc(O)cc2O)oc2cc(O)cc(O)c12`?
IC50 [1]: 2.6 µM; Activity [2]: inactive; Activity [3]: inactive; IC50 [4]: 12 µM; inhibition [5]: Active; inhibition [6]: inactive; inhibition [7]: inactive; inhibition [8]: 81%; inhibition [9]: Dose-dependent effect; inhibition [10]: Dose-dependent effect; inhibition [11]: Dose-dependent effect; inhibition [12]: inactive; inhibition [13]: Dose-dependent effect; inhibition [14]: inactive; inhibition [15]: 50%; inhibition [16]: 50%; Activity [17]: Non-toxic; Activity [18]: Non-toxic

For `O=C1c2c(O)ccc(O)c2C(=O)c2c(NCCNCCO)ccc(NCCNCCO)c21` [MITOXANTRONE HYDROCHLORIDE], which IC50 [1] is on record?
Its IC50 is 2.5 µM.

What about the Activity [2] of the same compound?
Its Activity is “Active”.

For `O=c1c(O)c(-c2ccc(O)c(O)c2)oc2cc(O)cc(O)c12`, which inhibition [8] is on record?
The inhibition was 38% and 44%.

What about the inhibition [9] of the same compound?
Its inhibition is “inactive”.

And the inhibition [10]?
The inhibition was “inactive”.

Which inhibition [8] does the source give for `O=C(O)/C=C/c1ccc(O)c(O)c1` here?
The inhibition was 0%.

For `Cc1cc2c(C(C)C)c(O)c(O)c(C=O)c2c(O)c1-c1c(C)cc2c(C(C)C)c(O)c(O)c(C=O)c2c1O` [GOSSYPOL], which IC50 [1] is on record?
The IC50 was 3 µM.

And the Activity [2]?
The Activity was “Active”.

With `O=C(O)C1=CC(=C(c2ccc(O)c(C(=O)O)c2)c2ccc(O)c(C(=O)O)c2)C=CC1=O` [AURINTRICARBOXYLIC ACID] as the compound, how does the IC50 [1] read?
The IC50 was 0.2 µM.

With `O=c1c(O)c(-c2cc(O)c(O)c(O)c2)oc2cc(O)cc(O)c12` as the compound, how does the inhibition [8] read?
Its inhibition is 36%.

With `O=C/C=C/c1ccccc1` as the compound, how does the inhibition [8] read?
Its inhibition is 0%.

With `O=c1c(O)c(-c2ccc(O)cc2)oc2cc(O)cc(O)c12` as the compound, how does the inhibition [8] read?
Its inhibition is 25%.
